Experimental data collected from several papers.
Lines come from different studies, so protocols differ.
Target: Receptor-interacting serine/threonine-protein kinase 2 (RIPK2, Homo sapiens, UniProt O43353)

| Compound | effect on | method | concentration | remaining binding [%] |
| --- | --- | --- | --- | --- |
| c1cnn2ncc(-c3ccnc(N4CCC45COC5)n3)c2c1 | binding | – | 1 µM | 78 |
| C=CC(=O)N1CCC(C(=O)NCC(=O)N2CCN(c3nc(-c4cnc(N)nc4C(F)F)nc(N4CCOCC4)n3)CC2)CC1 | binding | competition with immobilised ligand | 1 µM | 100 |
| O=C(NCC1CCOCC1)c1n[nH]cc1NC(=O)c1c(F)cccc1F | binding | competition with immobilised ligand | 1 µM | 100 |
| COc1cnc(Nc2cccc(S(N)(=O)=O)c2)nc1N1CCN(c2ccccc2)CC1 | binding | competition with immobilised ligand | 1 µM | 100 |
| O=C(NCc1ncc(C(F)(F)F)cc1Cl)c1ccc2c(c1)C1(CCS(=O)(=O)CC1)[C@H](C1CC1)N2S(=O)(=O)c1ccc(F)cc1 | cell-free assay | competition with immobilised ligand | 1 µM | 100 |
| Cc1cnc(Nc2ccc(C(=O)N3CCC(N4CCCC4)CC3)cc2)nc1-c1cc2ccccc2s1 | binding | competition with immobilised ligand | 1 µM | 81 |
| COc1cnc(Nc2cccc(S(N)(=O)=O)c2)nc1N1CCN(c2ccccc2)C(=O)C1 | binding | competition with immobilised ligand | 1 µM | 100 |
| CN(c1nccc(-c2cnn3ncccc23)n1)C1CC1 | binding | – | 1 µM | 87 |
| C[C@@H](c1ccc(-n2cnc3c(N)ncnc32)cc1)N1CCc2nn(C)c(Cc3ccccc3)c2C1=O | binding | competition with immobilised ligand | 0.1 µM | 100 |
| c1ccc(N2CCN(Cc3nc4ccccc4[nH]3)CC2)nc1 | binding | competition with immobilised ligand | 1 µM | 100 |
| CN(C)c1ncc(F)c(-c2cnn3ncccc23)n1 | binding | – | 1 µM | 100 |
| O=C(c1ccc(Nc2ncc(Cl)c(-c3cc4ccccc4s3)n2)cc1)N1CCC(N2CCCC2)CC1 | binding | competition with immobilised ligand | 1 µM | 98 |
| Nc1cnc(N2CCc3cc(S(=O)(=O)Nc4c(F)cc(Cl)cc4F)cc(N4CCCC4=O)c32)nc1 | cell-free assay | competition with immobilised ligand | 1 µM | 53 |
| C[C@H]1CCN(c2nccc(-c3cnn4ncccc34)n2)C1 | binding | – | 1 µM | 95 |
| CN(C)C(=O)Cn1cc(-c2nc(C3(c4ccc(-c5cnc(N)nc5)cc4)CC3)no2)cn1 | cell-free assay | competition with immobilised ligand | 1 µM | 100 |
| CN(CCCC(F)(F)F)c1nccc(-c2cnn3ncccc23)n1 | binding | – | 1 µM | 89 |
| CCN1CCN(Cc2ccc(C(=O)Nc3ccc(C)c(Oc4ccc5c(c4)CC(=O)N5)c3)cc2C(F)(F)F)CC1 | binding | competition with immobilised ligand | 1 µM | 100 |
| CN(C(=O)c1ccccc1)c1cc(N(C)c2ccc3c(c2)CCc2ccc(C(=O)NCCN4CCOCC4)cc2C3=O)ccc1F | cell-free assay | competition with immobilised ligand | 1 µM | 56 |
| O=C(c1ccc(Nc2nccc(-c3cc4ccccc4s3)n2)cc1)N1CCC(N2CCCC2)CC1 | binding | competition with immobilised ligand | 1 µM | 79 |
| COc1ncc2cc3ccccc3nc2c1C#N | cell-free assay | competition with immobilised ligand | 5 µM | 100 |
| N[C@@H]1CCN(c2nccc(-c3cnn4ncccc34)n2)C1 | binding | – | 1 µM | 95 |
| O=C(NC[C@@H]1[C@H]2CN(C(=O)OCc3cc(C(F)(F)F)cc(C(F)(F)F)c3)C[C@@H]12)c1ccc2[nH]nnc2c1 | cell-free assay | competition with immobilised ligand | 1 µM | 64 |
